# Experimental data from different studies.
# Each line is one published result; the experiments were not run side by side.
# Target: Serine/threonine-protein kinase 3 (STK3, Homo sapiens, UniProt Q13188)
# One construct used (Q13188 1-491): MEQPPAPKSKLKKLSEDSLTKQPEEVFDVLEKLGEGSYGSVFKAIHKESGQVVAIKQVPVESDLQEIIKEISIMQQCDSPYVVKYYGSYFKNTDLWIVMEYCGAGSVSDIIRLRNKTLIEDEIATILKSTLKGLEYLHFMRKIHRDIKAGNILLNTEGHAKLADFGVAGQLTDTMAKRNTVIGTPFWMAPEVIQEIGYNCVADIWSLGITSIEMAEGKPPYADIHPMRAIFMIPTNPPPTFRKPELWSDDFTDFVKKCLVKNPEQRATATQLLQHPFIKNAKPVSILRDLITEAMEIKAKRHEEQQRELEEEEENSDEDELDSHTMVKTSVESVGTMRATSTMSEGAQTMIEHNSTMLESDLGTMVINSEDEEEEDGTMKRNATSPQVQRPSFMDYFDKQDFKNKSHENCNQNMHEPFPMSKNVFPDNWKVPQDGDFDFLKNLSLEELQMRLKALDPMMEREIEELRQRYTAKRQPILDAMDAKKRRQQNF
SMILES,effect on,mode,technique,cells,tested at,endpoint,value
COc1cc(/C=C/C(=O)CC(=O)/C=C/c2ccc(O)c(OC)c2)ccc1O,enzyme activity,inhibitor,,,1 µM,activity vs control,42%
Nc1nc(NC2CCCCC2)sc1C(=O)c1ccccc1,enzyme activity,inhibitor,,,10 µM,remaining activity,97%
CC/C(=N\NC(=O)NCc1cccc(O)c1)c1ccc(O)c(C)c1O,enzyme activity,inhibitor,,,0.1 µM,inhibition,-0.5%
CNCc1ccc(-c2cc(-c3nc(-c4ccc(S(=O)(=O)C(C)C)cc4)cnc3N)on2)cc1,enzyme activity,inhibitor,,,2 µM,inhibition,43%
Cn1c2c(c3ccc(Cl)c(Cl)c31)C(C#N)C1(CCOCC1)NC2=O (stereo not drawn),thermal stability,,DSF,,10 µM,ΔTm,-0.1 °C
Cc1c(NC(=O)c2cc(C(N)=O)nc3cc(F)ccc23)c(C(F)(F)F)nn1Cc1ccc(C(C)(C)C)cc1,cell-free assay,,competition with immobilised ligand,,1 µM,remaining binding,90%
CNC(=O)c1cc(Oc2ccc(NC(=O)Nc3ccc(Cl)c(C(F)(F)F)c3)cc2)ccn1,cell-free assay,inhibitor,,,10 µM,inhibition,-8%
O=C(Nc1cnn(-c2csc(C(=O)NC3COC3)c2)c1)Nc1ccccc1Cl,enzyme activity,inhibitor,,,5 µM,remaining activity,120%
CS(=O)(=O)CCNCc1ccc(-c2ccc3ncnc(Nc4ccc(OCc5cccc(F)c5)c(Cl)c4)c3c2)o1,cell-free assay,,,,0.5 µM,remaining signal,93.7%
CCCOc1ccc(OC)c(F)c1C(=O)c1ccc(C(=O)N[C@@H]2CNC[C@H]2NC(=O)c2ccc3[nH]ncc3c2)cc1,enzyme activity,inhibitor,,,10 µM,remaining activity,85%
CN(C)S(=O)(=O)c1ccc2c(c1)/C(=C/c1cc3c([nH]1)CCCC3)C(=O)N2,cell-free assay,,,,0.5 µM,remaining signal,24.3%
O=C(Nc1cccnn1)N1CCC(=Cc2cccc(Oc3ccc(C(F)(F)F)cn3)c2)CC1,cell-free assay,,competition with immobilised ligand,,1 µM,remaining binding,100%
Cn1c2c(c3ccc(Cl)c(Cl)c31)C(C#N)C(C)(C)NC2=O (stereo not drawn),thermal stability,,DSF,,10 µM,ΔTm,0.4 °C
Cc1cc(-n2nc(Cc3cc(F)cc(C(F)(F)F)c3)nc2C)ccc1C(N)=O,cell-free assay,,competition with immobilised ligand,,1 µM,remaining binding,100%
CC1(C)NC(=O)c2[nH]c3c(Cl)c(Cl)ccc3c2C1C#N (stereo not drawn),thermal stability,,DSF,,10 µM,ΔTm,0.2 °C
Cc1ccc(NC(=O)c2ccc(C)c(C(F)(F)F)c2)cc1C#Cc1nn(C2CCC(O)CC2)c2ncnc(N)c12 (stereo not drawn),cell-free assay,,,,10 µM,remaining signal,63%
CCOC(=O)c1cc2cc(-c3cc(C(=O)NCc4ccc(C(=O)O)cc4)nn3C)ccc2[nH]1,cell-free assay,,competition with immobilised ligand,,0.1 µM,remaining binding,96%
CCN1CCN(Cc2ccc(NC(=O)c3ccc(C)c(Oc4ccnc5[nH]ccc45)c3)cc2C(F)(F)F)CC1,target engagement in cells,inhibitor,chemoproteomics,Huh-7,10 µM,inhibition,-56.5%
